Reference: ChEMBL document CHEMBL1629488, “Synthesis and biological evaluation of 2-(3',4',5'-trimethoxybenzoyl)-3-aryl/arylaminobenzo[b]thiophene derivatives as a novel class of antiproliferative agents” (Eur J Med Chem, 2010)

Key:
[1] = tested on: HL-60; assay: Antiproliferative activity against human HL60 cells after 72 hrs by MTT assay; type: functional, cell-based; details: HL-60, 72 h
[2] = tested on: A549; assay: Antiproliferative activity against human A549 cells after 72 hrs by MTT assay; type: functional, cell-based; details: A549, 72 h
Outline: (§1)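 A549 and HeLa cells grown in DMEM with 10% FBS and penicillin/streptomycin. Plated at 8 × 10^3 cells/well and held 18 h at 37 °C in 5% CO2. Medium replaced with compound in complete medium at varied concentrations for 72 h at 37 °C, then MTT read.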

[3] = tested on: HeLa; assay: Antiproliferative activity against human HeLa cells assessed as cell viability after 72 hrs by MTT assay; type: functional, cell-based; outline: as §1
[4] = tested on: Jurkat; assay: Antiproliferative activity against human Jurkat cells after 72 hrs by MTT assay; type: functional, cell-based
[5] = tested on: K562; assay: Antiproliferative activity against human K562 cells after 72 hrs by MTT assay; type: functional, cell-based; details: K562, 72 h
[6] = Inhibition of tubulin polymerization after 20 mins by turbidimetry
Outline: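 Tubulin (10 µM) in glutamate buffer was preincubated with varied compound concentrations at 30 °C, then cooled to 0 °C. GTP was added and the mixture warmed to 30 °C in cuvettes while turbidity was recorded.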

[7] = Inhibition of tubulin polymerization after 20 mins by turbidimetry

SMILES: COc1ccc(Nc2c(C(=O)c3cc(OC)c(OC)c(OC)c3)sc3ccccc23)cc1
- IC50 [1]: 3.7 µM
- IC50 [2]: 9.3 µM
- IC50 [3]: 7.7 µM
- IC50 [4]: 3.5 µM
- IC50 [5]: 2.9 µM

SMILES: COc1ccc(-c2c(C(=O)c3cc(OC)c(OC)c(OC)c3)sc3ccccc23)cc1
- IC50 [1]: 1.6 µM
- IC50 [2]: 4.4 µM
- IC50 [3]: 4.2 µM
- IC50 [4]: 1.6 µM
- IC50 [5]: 1.7 µM

SMILES: CCOc1ccc(Nc2c(C(=O)c3cc(OC)c(OC)c(OC)c3)sc3cc(C)ccc23)cc1
- IC50 [1]: 4 µM
- IC50 [2]: 5.8 µM
- IC50 [3]: 4.3 µM
- inhibition [6]: 50%
- IC50 [4]: 5 µM
- IC50 [5]: 4.3 µM

SMILES: COc1cc(C(=O)c2sc3ccccc3c2-c2ccc(C)cc2)cc(OC)c1OC
- IC50 [1]: 1.4 µM
- IC50 [2]: 7.8 µM
- IC50 [3]: 3.7 µM
- IC50 [4]: 3.3 µM
- IC50 [5]: 3.5 µM

SMILES: COc1cc(C(=O)c2sc3cc(C)ccc3c2Nc2ccc(C)cc2)cc(OC)c1OC
- IC50 [1]: 1.9 µM
- IC50 [2]: 1.9 µM
- IC50 [7]: 15 µM
- IC50 [3]: 0.98 µM
- IC50 [4]: 2.5 µM
- IC50 [5]: 1.4 µM

SMILES: COc1cc(C(=O)c2sc3ccccc3c2-c2ccc(F)cc2)cc(OC)c1OC
- IC50 [1]: 3.2 µM
- IC50 [2]: 3.2 µM
- IC50 [3]: 3 µM
- IC50 [4]: 2.3 µM
- IC50 [5]: 2.1 µM

SMILES: COc1cc(C(=O)c2sc3ccccc3c2Nc2ccc(Cl)cc2)cc(OC)c1OC
- IC50 [1]: 5.4 µM
- IC50 [2]: 3.1 µM
- IC50 [3]: 3.7 µM
- IC50 [4]: 1.9 µM
- IC50 [5]: 1.1 µM

SMILES: COc1cc(C(=O)c2sc3ccccc3c2Nc2ccccc2)cc(OC)c1OC
- IC50 [1]: 5.2 µM
- IC50 [2]: 3 µM
- IC50 [3]: 2.7 µM
- IC50 [4]: 1.6 µM
- IC50 [5]: 2.3 µM

SMILES: COc1cc(C(=O)c2sc3ccccc3c2-c2ccccc2)cc(OC)c1OC
- IC50 [1]: 1.7 µM
- IC50 [2]: 5 µM
- IC50 [3]: 1.9 µM
- IC50 [4]: 1.5 µM
- IC50 [5]: 2.1 µM

SMILES: COc1ccc(-c2c(C(=O)c3cc(OC)c(OC)c(OC)c3)sc3ccccc23)cc1C
- IC50 [1]: > 10 µM
- IC50 [2]: > 10 µM
- IC50 [3]: > 10 µM
- IC50 [4]: > 10 µM
- IC50 [5]: > 10 µM

SMILES: COc1cc(C(=O)c2sc3ccccc3c2-c2ccc(SC)cc2)cc(OC)c1OC
- IC50 [1]: 1.3 µM
- IC50 [2]: 5.4 µM
- IC50 [3]: 3.5 µM
- IC50 [4]: 1.9 µM
- IC50 [5]: 1.8 µM

SMILES: COc1cc(C(=O)c2sc3ccccc3c2Nc2ccc(C)cc2)cc(OC)c1OC
- IC50 [1]: 4.6 µM
- IC50 [2]: 2.6 µM
- IC50 [3]: 3.5 µM
- IC50 [4]: 1.7 µM
- IC50 [5]: 1.6 µM

SMILES: COc1ccc(OC)c(-c2c(C(=O)c3cc(OC)c(OC)c(OC)c3)sc3ccccc23)c1
- IC50 [1]: > 10 µM
- IC50 [2]: > 10 µM
- IC50 [4]: > 10 µM
- IC50 [5]: > 10 µM

SMILES: COc1ccc(-c2c(C(=O)c3cc(OC)c(OC)c(OC)c3)sc3ccccc23)c(OC)c1
- IC50 [1]: 4.6 µM
- IC50 [2]: 5.8 µM
- IC50 [3]: 3.9 µM
- IC50 [4]: 4 µM
- IC50 [5]: 4.1 µM

SMILES: COc1cc(C(=O)c2sc3ccccc3c2-c2ccc(Cl)cc2)cc(OC)c1OC
- IC50 [1]: 3.3 µM
- IC50 [2]: 7.5 µM
- IC50 [3]: 5.2 µM
- IC50 [4]: 3.7 µM
- IC50 [5]: 4.2 µM

SMILES: COc1ccccc1-c1c(C(=O)c2cc(OC)c(OC)c(OC)c2)sc2ccccc12
- IC50 [1]: 2.9 µM
- IC50 [2]: > 10 µM
- IC50 [3]: 5 µM
- IC50 [4]: 2.9 µM
- IC50 [5]: 3.4 µM

SMILES: CCOc1ccc(-c2c(C(=O)c3cc(OC)c(OC)c(OC)c3)sc3ccccc23)cc1
- IC50 [1]: 3.5 µM
- IC50 [2]: 3.1 µM
- IC50 [3]: 3 µM
- IC50 [4]: 4.1 µM
- IC50 [5]: 3.1 µM
